ChEMBL document CHEMBL4017514, “Discovery of Novel Macrocyclic Hedgehog Pathway Inhibitors Acting by Suppressing the Gli-Mediated Transcription” (J Med Chem, 2017)
The source made the active and inactive calls. The rule behind the calls is not given here.

Legend:
[1] = target: T1, Zinc finger protein GLI1 (Homo sapiens) (UniProt P08151); experiment: Inhibition of biotin-labeled Gli1binding sequence binding to Flag-tagged Gli1 (unknown origin) expressed in mouse NIH/3T3 cells at 1 uM by EMSA; format: cell-based
T1 sequence (whole entry): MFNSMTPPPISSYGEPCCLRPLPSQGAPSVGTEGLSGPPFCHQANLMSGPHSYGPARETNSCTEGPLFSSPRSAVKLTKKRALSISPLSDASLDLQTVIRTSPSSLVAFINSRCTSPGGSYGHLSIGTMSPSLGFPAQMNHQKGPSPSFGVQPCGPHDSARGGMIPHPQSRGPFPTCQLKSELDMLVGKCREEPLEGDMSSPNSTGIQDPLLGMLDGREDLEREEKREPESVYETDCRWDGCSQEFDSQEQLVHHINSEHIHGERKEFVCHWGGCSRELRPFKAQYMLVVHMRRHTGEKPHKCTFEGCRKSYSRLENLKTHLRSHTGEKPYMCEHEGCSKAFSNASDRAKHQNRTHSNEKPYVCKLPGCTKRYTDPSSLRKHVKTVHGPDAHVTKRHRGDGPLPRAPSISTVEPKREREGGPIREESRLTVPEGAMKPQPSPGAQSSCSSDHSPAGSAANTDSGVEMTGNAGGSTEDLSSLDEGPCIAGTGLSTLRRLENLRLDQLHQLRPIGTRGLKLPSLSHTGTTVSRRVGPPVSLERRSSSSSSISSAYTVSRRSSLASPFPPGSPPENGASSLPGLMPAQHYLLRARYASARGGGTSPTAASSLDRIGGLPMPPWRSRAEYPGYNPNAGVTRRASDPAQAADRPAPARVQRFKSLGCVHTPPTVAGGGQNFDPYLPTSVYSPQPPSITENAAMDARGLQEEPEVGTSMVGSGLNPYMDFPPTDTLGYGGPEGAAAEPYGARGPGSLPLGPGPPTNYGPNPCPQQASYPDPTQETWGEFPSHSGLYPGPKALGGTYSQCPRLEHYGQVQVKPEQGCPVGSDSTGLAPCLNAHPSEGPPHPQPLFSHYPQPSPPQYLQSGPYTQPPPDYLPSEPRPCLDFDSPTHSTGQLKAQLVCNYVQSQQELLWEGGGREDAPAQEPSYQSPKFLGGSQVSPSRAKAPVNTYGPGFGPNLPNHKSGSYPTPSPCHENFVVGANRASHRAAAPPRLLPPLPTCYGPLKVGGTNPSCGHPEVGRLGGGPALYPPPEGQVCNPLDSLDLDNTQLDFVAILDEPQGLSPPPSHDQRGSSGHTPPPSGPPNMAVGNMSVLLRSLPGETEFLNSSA
Summary of the method: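 EMSA with biotin-labeled Gli-binding sequence from the twist1 promoter, probing Gli1 DNA binding. Unlabeled Gli-binding sequence served as competitor.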

Mus musculus [2] = species: Mus musculus; experiment: Inhibition of hedgehog signaling pathway in mouse Light2 cells in Shh conditioned medium by Gli-luciferase reporter gene assay; format: cell-based
Summary of the method: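 Light II cells (NIH-3T3 stably transfected with Gli-responsive firefly luciferase and Renilla expression vector) stimulated with ShhN conditioned medium. This medium was collected from ShhN-transfected HEK293 cells kept in 0.1% FBS. Firefly luciferase normalized to Renilla. IC50 given as mean ± SD (nM) from three separate experiments.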

Mus musculus [3] = species: Mus musculus; experiment: Inhibition of hedgehog signaling pathway in mouse C3H10T1/2 cells assessed as downregulation of Shh-induced Gli1 mRNA expression levels at 300 nM after 36 hrs by RT-qPCR analysis; format: cell-based
Summary of the method: (§1)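 NIH-3T3 or C3H10T1/2 cells treated as indicated for 36 h, then collected for RT-qPCR of Gli1 and ptch1 mRNA. Data given as mean ± SD.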

Mus musculus [4] = species: Mus musculus; experiment: Inhibition of hedgehog signaling pathway in mouse Shh Light2 cells harboring Gli1 plasmid assessed as reduction in Gli1-mediated transcriptional activity by luciferase reporter gene assay; format: cell-based
Mus musculus [5] = species: Mus musculus; experiment: Inhibition of hedgehog signaling pathway in mouse NIH/3T3 cells assessed as downregulation of Shh-induced Gli1 mRNA expression levels at 300 nM after 36 hrs by RT-qPCR analysis; format: cell-based; summary of the method: as §1
Mus musculus [6] = species: Mus musculus; experiment: Inhibition of hedgehog signaling pathway in mouse Light2 cells harboring Smo W535L mutant after 36 hrs by Gli luciferase activity; format: cell-based
Summary of the method: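 Light II cells (NIH-3T3 stably carrying Gli-responsive firefly luciferase and Renilla vector) transfected with wild-type, D473H or W535L Smo plasmid. Exposed to compound for 36 h, then dual luciferase assay with firefly/Renilla normalization. IC50 derived and given as mean ± SD.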

Mus musculus [7] = species: Mus musculus; experiment: Inhibition of hedgehog signaling pathway in mouse Ptch+/- p53-/- medulloblastoma cells assessed as reduction in ptch1 mRNA expression at 3 uM by RT-qPCR analysis
Summary of the method: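 ptch+/−;p53−/− medulloblastoma cells kept in Neurobasal A/B-27 medium with EGF and bFGF, then treated. Gli1 and ptch1 mRNA measured by RT-qPCR. Data given as mean ± SD.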

Homo sapiens [8] = species: Homo sapiens; experiment: Inhibition of TNFalpha-induced NFkappaB activation in HEK293 cells at 1 uM after 24 hrs by dual luciferase reporter gene assay; format: cell-based
Summary of the method: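 HEK293 cells carrying NF-κB firefly reporter plus Renilla, stimulated with TNF-α and treated for 24 h. Cells lysed for dual luciferase assay, firefly signal normalized to Renilla. Data given as mean ± SD.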

Homo sapiens [9] = species: Homo sapiens; experiment: Inhibition of PGE2-stimulated TCF/LEF activity in human LS174T cells at 1 uM measured after 6 hrs by dual luciferase reporter gene assay; format: cell-based
Summary of the method: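 LS174T cells carrying TCF/LEF reporter, stimulated with PGE2 and treated for 6 h. Dual luciferase read-out, firefly normalized to Renilla. Data given as mean ± SD.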

Mus musculus [10] = species: Mus musculus; experiment: Inhibition of hedgehog signaling pathway in mouse Light2 cells in Shh conditioned medium at 1 uM by Gli-luciferase reporter gene assay relative to control; format: cell-based

inhibition [1]: inactive
inhibition (Mus musculus [7]): Active
SMILES: COc1ccc(CN2C[C@@H]3CN(S(=O)(=O)c4ccc(Cl)cc4)CC[C@@H]3Oc3c(NC(=O)C4CC4)cccc3C2=O)cc1 (racemic)
inhibition (Mus musculus [2]): Dose-dependent effect
inhibition (Mus musculus [3]): Active
inhibition (Mus musculus [4]): Dose-dependent effect
inhibition (Mus musculus [5]): Active
inhibition (Mus musculus [6]): Dose-dependent effect
inhibition (Homo sapiens [8]): inactive
inhibition (Homo sapiens [9]): Active
inhibition (Mus musculus [10]): 97%
